A value given as a limit tells only on which side of the number the result lay.

IC50 data for 11 compounds are collected here from BindingDB's records for doi:10.1021/np500803e (Chungbuk National University, 2015).

The target in this experiment is Signal transducer and activator of transcription 3 (Homo sapiens, UniProt P40763). As to the kind of experiment: Inhibition of IL6-induced STAT3 activation in human Hep3B cells after 12 hrs by luciferase assay. The essentials: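 Hep3B cells stably carrying a pSTAT3-luciferase reporter, 2 × 10^4 cells/well, grown 24 h, then switched to serum-free medium. Stimulated with IL-6 (10 ng/mL) with or without sample for 12 h. Luciferase activity then read. IC50 taken as the mean of triplicate experiments. Stattic and genistein used as positive controls.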
Sequence of Signal transducer and activator of transcription 3 (P40763 whole entry): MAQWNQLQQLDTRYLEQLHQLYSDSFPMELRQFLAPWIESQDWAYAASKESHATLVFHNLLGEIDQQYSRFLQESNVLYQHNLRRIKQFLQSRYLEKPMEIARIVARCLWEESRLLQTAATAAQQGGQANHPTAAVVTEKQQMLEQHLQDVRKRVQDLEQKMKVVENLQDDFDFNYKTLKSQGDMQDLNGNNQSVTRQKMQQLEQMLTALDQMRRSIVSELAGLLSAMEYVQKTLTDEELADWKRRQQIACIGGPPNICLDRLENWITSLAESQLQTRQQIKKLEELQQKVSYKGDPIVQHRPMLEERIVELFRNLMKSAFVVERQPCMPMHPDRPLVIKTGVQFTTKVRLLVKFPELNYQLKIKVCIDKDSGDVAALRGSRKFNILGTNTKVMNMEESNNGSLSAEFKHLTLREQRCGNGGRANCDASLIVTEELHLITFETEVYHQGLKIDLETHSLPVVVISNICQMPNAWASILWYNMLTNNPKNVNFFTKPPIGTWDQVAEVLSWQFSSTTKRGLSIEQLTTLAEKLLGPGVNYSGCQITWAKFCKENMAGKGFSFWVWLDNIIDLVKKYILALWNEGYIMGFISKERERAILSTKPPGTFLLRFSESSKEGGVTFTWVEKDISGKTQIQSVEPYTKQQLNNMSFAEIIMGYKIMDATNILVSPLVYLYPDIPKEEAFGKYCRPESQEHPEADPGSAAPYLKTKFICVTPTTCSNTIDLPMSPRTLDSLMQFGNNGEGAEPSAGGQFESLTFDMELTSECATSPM
With `CC(C)(/C=C/C[C@](C)(O[C@@H]1O[C@H](CO)[C@@H](O)[C@H](O)[C@H]1O)[C@H]1CC[C@]2(C)[C@@H]1[C@H](O)C[C@@H]1[C@@]3(C)C[C@@H](O)[C@H](O[C@@H]4O[C@H](CO)[C@@H](O)[C@H](O)[C@H]4O[C@@H]4O[C@H](CO)[C@@H](O)[C@H](O)[C@H]4O)C(C)(C)[C@@H]3CC[C@]12C)OO`, the IC50 was greater than 30 µM.

Consider `CC(C)/C=C/C[C@](C)(O[C@@H]1O[C@H](CO[C@@H]2O[C@@H](C)[C@H](O)[C@@H](O)[C@H]2O)[C@@H](O)[C@H](O)[C@H]1O)[C@H]1CC[C@]2(C)[C@@H]1[C@H](O)C[C@@H]1[C@@]3(C)C[C@@H](O)[C@H](O)C(C)(C)[C@@H]3CC[C@]12C`, for which the midpoint of inhibition, the IC50, lay at 0.5 µM.

The compound `C=C(C)C(=O)CC[C@](C)(O[C@@H]1O[C@H](CO[C@@H]2O[C@H](CO)[C@@H](O)[C@H](O)[C@H]2O)[C@@H](O)[C@H](O)[C@H]1O)[C@H]1CC[C@]2(C)[C@@H]1[C@H](O)C[C@@H]1[C@@]3(C)C[C@@H](O)[C@H](O)C(C)(C)[C@@H]3CC[C@]12C` showed an IC50 of 0.27 µM.

Consider `CC(C)(/C=C/C[C@](C)(O[C@@H]1O[C@H](CO[C@@H]2O[C@H](CO)[C@@H](O)[C@H](O)[C@H]2O)[C@@H](O)[C@H](O)[C@H]1O)[C@H]1CC[C@]2(C)[C@@H]1[C@H](O)C[C@@H]1[C@@]3(C)C[C@@H](O)[C@H](O)C(C)(C)[C@@H]3CC[C@]12C)OO`, for which the IC50 is greater than 30 µM.

`C[C@@H]1O[C@@H](OC[C@H]2O[C@@H](O[C@@](C)(C/C=C/C(C)(C)O)[C@H]3CC[C@]4(C)[C@@H]3[C@H](O)C[C@@H]3[C@@]5(C)C[C@@H](O)[C@H](O[C@@H]6O[C@H](CO)[C@@H](O)[C@H](O)[C@H]6O)C(C)(C)[C@@H]5CC[C@]34C)[C@H](O)[C@@H](O)[C@@H]2O)[C@H](O)[C@H](O)[C@H]1O` showed an IC50 of 17.1 µM.

`C=C(C)C(=O)CC[C@](C)(O[C@@H]1O[C@H](CO[C@@H]2O[C@@H](C)[C@H](O)[C@@H](O)[C@H]2O)[C@@H](O)[C@H](O)[C@H]1O)[C@H]1CC[C@]2(C)[C@@H]1[C@H](O)C[C@@H]1[C@@]3(C)C[C@@H](O)[C@H](O[C@@H]4O[C@H](CO)[C@@H](O)[C@H](O)[C@H]4O[C@@H]4O[C@H](CO)[C@@H](O)[C@H](O)[C@H]4O)C(C)(C)[C@@H]3CC[C@]12C`: the IC50 was 19.2 µM.

Compound `CC(C)/C=C/C[C@](C)(O[C@@H]1O[C@H](CO[C@@H]2O[C@@H](C)[C@H](O)[C@@H](O)[C@H]2O)[C@@H](O)[C@H](O)[C@H]1O)[C@H]1CC[C@]2(C)[C@@H]1[C@H](O)C[C@@H]1[C@@]3(C)C[C@@H](O)[C@H](O[C@@H]4O[C@H](CO)[C@@H](O)[C@H](O)[C@H]4O)C(C)(C)[C@@H]3CC[C@]12C` showed an IC50 of 17.6 µM.

For `C=C(C)C(=O)CC[C@](C)(O[C@@H]1O[C@H](CO[C@@H]2O[C@@H](C)[C@H](O)[C@@H](O)[C@H]2O)[C@@H](O)[C@H](O)[C@H]1O)[C@H]1CC[C@]2(C)[C@@H]1[C@H](O)C[C@@H]1[C@@]3(C)C[C@@H](O)[C@H](O)C(C)(C)[C@@H]3CC[C@]12C`, the IC50 worked out at 0.59 µM.

On to `CC(C)/C=C/C[C@](C)(O[C@@H]1O[C@H](CO[C@@H]2O[C@@H](C)[C@H](O)[C@@H](O)[C@H]2O)[C@@H](O)[C@H](O)[C@H]1O)[C@H]1CC[C@]2(C)[C@@H]1[C@H](O)C[C@@H]1[C@@]3(C)C[C@@H](O)[C@H](O[C@@H]4O[C@H](CO)[C@@H](O)[C@H](O)[C@H]4O[C@@H]4O[C@H](CO)[C@@H](O)[C@H](O)[C@H]4O)C(C)(C)[C@@H]3CC[C@]12C`, for which the half-inhibitory concentration (IC50) is greater than 30 µM.

`C[C@@H]1O[C@@H](OC[C@H]2O[C@@H](O[C@@](C)(C/C=C/C(C)(C)OO)[C@H]3CC[C@]4(C)[C@@H]3[C@H](O)C[C@@H]3[C@@]5(C)C[C@@H](O)[C@H](O[C@@H]6O[C@H](CO)[C@@H](O)[C@H](O)[C@H]6O[C@@H]6O[C@H](CO)[C@@H](O)[C@H](O)[C@H]6O)C(C)(C)[C@@H]5CC[C@]34C)[C@H](O)[C@@H](O)[C@@H]2O)[C@H](O)[C@H](O)[C@H]1O` displayed an IC50 greater than 30 µM.

Compound `CC(C)/C=C/C[C@](C)(O[C@@H]1O[C@H](CO[C@@H]2O[C@@H](C)[C@H](O)[C@@H](O)[C@H]2O)[C@@H](O)[C@H](O)[C@H]1O)[C@H]1CC[C@]2(C)[C@@H]1[C@H](O)C[C@@H]1[C@@]3(C)CC[C@H](O[C@@H]4O[C@H](CO)[C@@H](O)[C@H](O)[C@H]4O[C@@H]4O[C@H](CO)[C@@H](O)[C@H](O)[C@H]4O)C(C)(C)[C@@H]3CC[C@]12C` gave an IC50 of 4 µM.
